In ChEMBL document CHEMBL1125790, “Spiro[fluoreneisothiazolidin]one dioxides: new aldose reductase and L-hexonate dehydrogenase inhibitors” (J Med Chem, 1991):

Legend:
[1] = target: Aldo-keto reductase family 1 member B1 (Rattus norvegicus, UniProt P07943); assay: In vitro inhibition of Aldose reductase (AR) from rat lens (RL)
Procedure, shortened: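 Unfractionated rat lens supernatant (50–100 μg protein) run in the reverse direction: 50 mmol/L potassium phosphate pH 7.5, 12 mmol/L benzyl alcohol, 12 μmol/L oxidized 3-acetylpyridine adenine dinucleotide phosphate, room temperature. Reduced analogue formation followed fluorometrically at 365/480 nm. Same enzyme activity used for all inhibitors. IC50 from linear regression over the linear part of the dose–response curve.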

[2] = target: Aldo-keto reductase family 1 member B1 (Rattus norvegicus) (UniProt P07943); assay: Selectivity as ratio of IC50 for rat lens and kidney […]
[3] = target: Aldo-keto reductase family 1 member A1 (Rattus norvegicus, UniProt P51635); assay: In vitro inhibitory activity against L-Hexonate Dehydrogenase (L-HDH) from rat kidney (RK)
Sequence of Aldo-keto reductase family 1 member A1 (P51635 whole entry, looked up): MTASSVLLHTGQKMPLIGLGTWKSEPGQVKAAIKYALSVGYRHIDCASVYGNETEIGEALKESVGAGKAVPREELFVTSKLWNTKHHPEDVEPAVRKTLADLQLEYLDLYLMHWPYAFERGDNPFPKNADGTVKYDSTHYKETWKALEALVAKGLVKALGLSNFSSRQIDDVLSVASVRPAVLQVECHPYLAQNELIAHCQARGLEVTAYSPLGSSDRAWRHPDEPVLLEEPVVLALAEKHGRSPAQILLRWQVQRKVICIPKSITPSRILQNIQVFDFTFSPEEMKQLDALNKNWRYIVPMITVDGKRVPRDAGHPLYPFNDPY

Compound | IC50 [1] | Selectivity quotient [2] | IC50 [3]
O=C1CC2(c3cc(F)ccc3-c3ccc(F)cc32)S(=O)(=O)N1 | 0.018 µM | 0.68 | 0.027 µM
O=C1NC(=O)C2(N1)c1cc(F)ccc1-c1ccc(F)cc12 | 0.009 µM | 1.8 | 0.005 µM
O=C1NS(=O)(=O)CC12c1ccccc1-c1ccc(Cl)cc12 (centres undefined) | 2370 µM | 675 | 3.51 µM
O=C1CC2(c3ccccc3-c3ccc(Cl)cc32)S(=O)(=O)N1 (centres undefined) | 0.233 µM | 2.22 | 0.105 µM
COc1ccc2c(C(=S)N(C)CC(=O)O)cccc2c1C(F)(F)F [TOLRESTAT] | 0.002 µM |  | 
O=C(O)Cc1nn(Cc2ccc(Br)cc2F)c(=O)c2ccccc12 [PONALRESTAT] | 0.02 µM | 0.008 | 2.4 µM
O=C1CC2(c3ccccc3-c3ccc(F)cc32)S(=O)(=O)N1 (centres undefined) | 0.169 µM | 1.12 | 0.151 µM
O=C1NS(=O)(=O)CC12c1cc(F)ccc1-c1ccc(F)cc12 | 6150 µM | 1640 | 3.75 µM
O=C1NS(=O)(=O)CC12c1ccccc1-c1ccccc12 | > 10000 µM | > 2000 | 4.5 µM
O=C1NS(=O)(=O)CC12c1ccccc1-c1ccc(F)cc12 (centres undefined) | > 10000 µM | > 5000 | 2.1 µM
O=C1CC2(c3ccccc3-c3ccccc32)S(=O)(=O)N1 | 1.9 µM | 1.09 | 1.75 µM
O=C1CC2(C(=O)N1)c1cc(F)ccc1-c1ccc(F)cc12 | 0.005 µM | 0.56 | 0.009 µM
